Rows were chosen to be rich in hits. Some 4.1% of all compounds tested hit in one or more screens of this group.
ROMK primary: modulates human ROMK potassium channel activity; hit rate 2% among 130,000; B-score at 10 µM; Tet-inducible ROMK, thallium flux fluorescence; actives lie on both sides; P48048;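 active = signal ratio slope over the read window, or its plate-corrected B-score, at least 3 SD from the plate mean, either direction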;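 also: B-score of the F/F0 ratio slope over 7 to 12 s after thallium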
KCC2 mod: modulates chloride dependent transport by human KCC2 | KCC2 cells, thallium flux FluoZin-2 fluorescence | B-score of Tl+ flux slope (higher = more flux/activation; lower = inhibition) at 10 µM | hit rate 2.2% among 190,000 | AID 1456;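 active = thallium flux slope and its plate-corrected score both differing from the plate sample mean at a set confidence after two filtering rounds, in either direction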;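 also: slope of fluorescence scaled to starting intensity during 10 to 20 s after thallium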
DTT redox prof: compounds producing H2O2 with reducing agent – biochemical, NIH compound library profiling, artefact control for MLSCN library redox annotation, primary screen | DTT-dependent redox cycling H2O2, phenol red/HRP absorbance; 100% = 100 µM peroxide control, 0% = buffer | activation, % at 10 µM | hit rate 0.03% among 200,000 | AID 878;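 active = activation of at least 50% relative to the plate's high and low controls in the primary single-dose screen; inactive = activation below 50%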;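 also: compound incubated with DTT at 0.8 mM final as the reducing agent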
Dynein cargo inh: blocks dynein driven cargo transport along microtubules; z-score, hits read low; hit rate 0.47% among 220,000; AID 1381; 3617.4 mouse cells, GR-EGFP nuclear translocation imaging; test concentration mostly 20 µM; stimulated with dexamethasone, 1 µM; stronger effect = lower value;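 active = plate z-score of nuclear minus cytoplasmic receptor signal below a set negative limit, without overly bright fluorescence or cell loss, cut at about -3.5 in these data, passing the limit was not always enough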;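 also: z-score of nuclear minus cytoplasmic ring GR-EGFP intensity difference per well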
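medium = tetracycline-free induction medium containing charcoal-stripped FBS | probe or stimulus = dexamethasone, 1.0 µM final | timing = 48 h induction, then 1 h compound, then 30 min agonist, 37 °C | detection = automated 10x imaging of fixed Hoechst-stained cells | read-out basis = nuclear versus cytoplasmic GR-EGFP signal, averaged per well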
Autophagy HCS: alters autophagy in cells | hit rate 0.98% among 190,000 | MEF GFP-LC3 puncta imaging; test concentration mostly 10 µM | calls only at 10 µM (by protocol) | AID 463193;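 active = percentage of spot-positive cells more than 3 SD above its plate mean, without a fluorescence outlier flag or 80% toxicity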
Large screens that a line does not name were inactive.

O=C(CSc1ccc(-c2ccccc2)nn1)c1cccs1	Autophagy HCS active (no result: ROMK primary)
Cn1c(NC(=O)c2ccco2)c(-c2ccc(Cl)cc2)c(=O)c2ccccc21	none (no result: ROMK primary)
CC(Nc1cc(N2CCCC2)ccc1[N+](=O)[O-])c1ccccc1 (stereo unspecified)	none (no result: ROMK primary)
CCc1nc2ccccc2c(NC(=O)CN2CC(C)CC(C)C2)c1C (stereo unspecified)	none
COc1cc(C(=O)N/N=C(\c2ccccc2)c2ccccn2)cc(OC)c1OC	none (no result: ROMK primary)
N#Cc1nc(Cc2cccc3ccccc23)oc1N1CCCCC1	KCC2 mod -6.1
O=C(O)CCCCCNc1ccc2nsnc2c1[N+](=O)[O-]	none (no result: ROMK primary)
Nc1ccc2c(c1)Cc1cc([N+](=O)[O-])ccc1-2	Autophagy HCS active
CN1c2ccsc2/C(=N/Nc2ccccc2)CS1(=O)=O	Autophagy HCS active
COc1cnc(SCc2c(Cl)cccc2Cl)nc1Cl	Autophagy HCS active (no result: ROMK primary, KCC2 mod)
N#Cc1c(-c2ccccc2)cc(C2CC2)nc1SCC(=O)c1cccs1	Autophagy HCS active (no result: ROMK primary)
CCOC(=O)C1(Cc2cccc(F)c2)CCN(Cc2cnc(C)s2)CC1	none (no result: ROMK primary, KCC2 mod)
O=c1[nH]c(-c2ccccc2F)nc2c1sc(=S)n2Cc1ccccc1	Autophagy HCS active (no result: ROMK primary)
CSC1=NNC(c2ccc(C(C)(C)C)cc2)=NN1	none (no result: DTT redox prof, Autophagy HCS)
C=CCn1c(=S)[nH]c2sc3c(c2c1=O)CCC3	ROMK primary 3.2, KCC2 mod 31
O=C(NNC(=S)Nc1cccc(C(F)(F)F)c1)c1ccccc1Cl	none (no result: ROMK primary)
CCCCCCC(=O)N(O)C1CC(=O)N(c2ccc(Br)cc2)C1=O (stereo unspecified)	none
O=Cc1ccccc1OCCOc1ccccc1C=O	Autophagy HCS active (no result: ROMK primary)
Cc1ccc(S(=O)(=O)C(C#N)=C2N(C)c3ccccc3N2C)cc1	Autophagy HCS active
CC(C)c1cccc(C(C)C)c1NC(=O)c1ccccc1	none (no result: ROMK primary)
CS(=O)(=O)N1CCN(C(=O)COc2ccccc2)CC1	Autophagy HCS active
OCC1(Cc2cccc(F)c2)CCN(Cc2ccc3cccc(F)c3n2)CC1	Autophagy HCS active
Cc1ccc2c(c1)NC(=O)C(CC(=O)NCCCN1CCN(c3cc(C)ccc3C)CC1)O2 (stereo unspecified)	Autophagy HCS active (no result: ROMK primary, KCC2 mod)
O=C(OCC(=O)c1ccccc1Br)c1ccncc1	none
CS(=O)(=O)Oc1ccc(Br)cc1/C=C1/N=C(c2ccco2)OC1=O	none
Cc1ccc(Nc2nc(NCCCN3CCOCC3)nc(N)c2[N+](=O)[O-])cc1	Autophagy HCS active
Cc1c(Cl)cccc1NC(=S)NCCc1ccc(C(F)(F)F)cc1	none
Cc1ccc(S(=O)(=O)Nc2cccc3ncccc23)s1	KCC2 mod 52.1
COc1ccccc1N/C=C/c1onc(C)c1[N+](=O)[O-]	Autophagy HCS active (no result: KCC2 mod)
COc1ccccc1[C@@H]1C(c2ccc(F)cc2)=NN(c2ccccc2)[C@H]1C(=O)N1CCOC1=O	Autophagy HCS active
COC(=O)CSC1=C(C#N)C(=O)NC(c2ccccc2)S1 (stereo unspecified)	none (no result: KCC2 mod)
CC(C)COc1ccc(-c2nnc(-c3ccncc3)o2)cc1	none (no result: ROMK primary)
O=C1CCN(S(=O)(=O)c2ccc(Br)cc2)CCN1	none
Cc1ccc(NC(=S)Nc2ccc(OC(F)F)c(Cl)c2)cc1F	none
CC(NC(=O)COC(=O)C1CSC2(C)CCC(=O)N12)C12CC3CC(CC(C3)C1)C2 (stereo unspecified)	none
CCn1c(SCC(=O)Nc2cc(C)on2)nc2sc3c(c2c1=O)CCCC3	Autophagy HCS active (no result: ROMK primary)
O=C(Nc1ccc(-c2nc3cc(NC(=O)c4cccs4)ccc3o2)cc1)c1cccs1	none (no result: ROMK primary)
COc1cccc(C2CC(=O)C3=C(C2)Nc2ccccc2N(C(=O)CCC(=O)O)C3c2ccc(F)cc2)c1 (stereo unspecified)	none (no result: ROMK primary, DTT redox prof, Autophagy HCS)
CCOCC(=O)N1CCC(Cc2ccccc2)CC1	none
COc1ccc(C2C(C(=O)c3ccccc3)N3c4ccccc4C=CC3C2[N+](=O)[O-])cc1 (stereo unspecified)	ROMK primary -3.7
S=c1[nH]cnc2scc(-c3ccccc3)c12	ROMK primary 6.1, KCC2 mod 62
Cc1cccc(C(=O)Nc2ccc(O)c3c(=O)cc(-c4ccccc4Cl)oc23)c1	Autophagy HCS active
CCCCN1CC(O)=C(c2nc(-c3ccc(Cl)cc3)cs2)C1=N	Autophagy HCS active (no result: KCC2 mod)
O=C(c1ccco1)N1CCN(C(=O)c2ccc(COc3ccc(Cl)cc3Cl)o2)CC1	KCC2 mod -3.4 (no result: ROMK primary)
Cc1ccc2cc(/C=C3\N=C(c4ccccc4)OC3=O)c(N3CCOCC3)nc2c1	ROMK primary -5.9 (no result: KCC2 mod)
CCCN1Cc2cccc(C(=O)Nc3ccc(-c4nc5ccccc5[nH]4)cc3)c2C1=O	none
O=C(O)C(Cc1ccccc1-c1ccccc1)C(=O)O	none (no result: ROMK primary, KCC2 mod, DTT redox prof, Autophagy HCS)
CC[n+]1c(/C=C/c2c[nH]c3ccccc23)ccc2cc(C)ccc21	Autophagy HCS active (no result: ROMK primary)
O=C(CCc1ccccc1)Nc1ccncc1	none (no result: ROMK primary)
COC(=O)[C@@]1(Cc2ccc(OC)cc2)[C@@H]2C(=CC(=O)[C@H]2CC(=O)C(=O)N(C)C)CN1C(=O)c1ccccc1	Dynein cargo inh -4.77
CCOc1ccc2[nH]c(=O)c(C(c3nnnn3C3CCCCC3)N3CCN(C)CC3)cc2c1 (stereo unspecified)	Autophagy HCS active (no result: ROMK primary)
COc1ccc2[nH]cc(CCNS(=O)(=O)c3ccc(NC(C)=O)cc3)c2c1	Autophagy HCS active (no result: ROMK primary)
COC(=O)C1CCCN1C(=O)COc1ccc(Cl)cc1Br (stereo unspecified)	none
CCc1ccc(S(=O)(=O)/N=C2\C=CC(=O)c3ccccc32)cc1	none (no result: ROMK primary)
O=C(c1ccco1)N1c2ccccc2Sc2ccccc21	none (no result: ROMK primary)
S=c1[nH]cnc2sc(-c3ccccc3)cc12	ROMK primary 7.7, KCC2 mod 196
CN1CCc2c(sc3nc(SCC(=O)N4CCOCC4)nc(N)c23)C1	Autophagy HCS active (no result: ROMK primary)
Cc1sc2nc(CSc3nnc(Cc4cccs4)n3C3CCCCC3)[nH]c(=O)c2c1C	none (no result: KCC2 mod)
CCOC(=O)/C(=C/c1ccc(N2CCC(c3ccccc3)=N2)cc1)C(C)=O	ROMK primary -3.38
Cc1ccc(S(=O)(=O)N2CCOCC2)cc1C(=O)Nc1ccc(S(=O)(=O)Nc2nccs2)cc1	none
CN1CCN(c2oc(Cc3cccc4ccccc34)nc2C#N)CC1	none (no result: ROMK primary, DTT redox prof, Autophagy HCS)
Nc1c(C(=O)Nc2ccc(S(=O)(=O)N3CCCC3)cc2)sc2nc3ccc(OC(F)(F)F)cc3cc12	Autophagy HCS active
CC(C)NC(=S)N/N=C1\CCCCC1C1CCCCC1 (stereo unspecified)	none

Bioassay records (PubChem BioAssay)
